This is an account of results in article PMC3458512 (Organic & biomolecular chemistry, 2012).

For experiment [1], the target named is T. gondii farnesyl pyrophosphate synthase (TgFPPS) (Toxoplasma gondii, UniProt Q197X6). The experiment is classed as biochemical. As to conditions: read-out: IC50 TgFPPS.
Another experiment deals with T. gondii tachyzoites. As to the kind of experiment: T. gondii tachyzoites growth assay. The experiment is classed as cell-based, Toxoplasma gondii. As to conditions: read-out: IC50 T. gondii tachyzoites; growth inhibition of tachyzoites.
Experiment [2] has as its target T. cruzi farnesyl pyrophosphate synthase (TcFPPS) (Trypanosoma cruzi, UniProt Q8WS26). As to the kind of experiment: TcFPPS enzymatic activity inhibition assay. It counts as biochemical. As to conditions: read-out: IC50 TcFPPS; recombinant enzyme.
In another experiment the test system is T. cruzi amastigotes. Nature of the experiment: T. cruzi amastigotes assay. It counts as cell-based, Trypanosoma cruzi. The method, boiled down: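 Vero cells gamma-irradiated (2,000 Rads), seeded at 3.4 × 10^4/well in RPMI + 10% FBS, overnight at 35 °C, 7% CO2. Infected 5 h with 3.4 × 10^5 tdTomato-expressing CL-strain trypomastigotes/well, washed, then serial test compound dilutions in quadruplicate. Controls were uninfected, drug-only and untreated-infected wells, plus benznidazole reference at 3.5 and 1.5 μM. Fluorescence read day 3 post-infection; IC50 by non-linear regression.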

The subject of another experiment is T. cruzi. Particulars: in vivo; cited from earlier work.

For `CC(F)(P(=O)(O)O)P(=O)(O)O` [Compound 36, 1-(Fluoroethylidene)-1,1-bisphosphonic acid], the results for the IC50 (in experiment [1]; in the experiment with T. gondii tachyzoites; in experiment [2]) were over 10000 nM, over 10000 nM and over 1000 nM, respectively.

Consider `CCCCCC(F)(P(=O)(O)O)P(=O)(O)O` [Compound 40, 1-(Fluoro-n-hexylidene)-1,1-bisphosphonic acid], for which the 50% inhibitory concentration (IC50) (in general, the concentration that gives 50% inhibition) in experiment [1] is 160 ± 78 nM; with T. gondii tachyzoites, over 10000 nM; in experiment [2], over 1000 nM.

For the compound `CCCCCCC(F)(P(=O)(O)O)P(=O)(O)O` [Compound 41, 1-(Fluoro-n-heptylidene)-1,1-bisphosphonic acid], the IC50 in experiment [1] was 241 ± 120 nM; with T. gondii tachyzoites it was over 10000 nM; in experiment [2], over 1000 nM.

For the compound `CCCCC(F)(P(=O)(O)O)P(=O)(O)O` [Compound 39, 1-(Fluoro-n-pentylidene)-1,1-bisphosphonic], the IC50 in experiment [1] is 3420 ± 1670 nM; in the experiment on T. gondii tachyzoites, over 10000 nM; in experiment [2] it was over 1000 nM.

Take `CCCCCCCCCC(F)(P(=O)(O)O)P(=O)(O)O` [Compound 44, 1-(Fluoro-n-decylidene)-1,1-bisphosphonic acid]: the IC50 was 60 ± 6 nM in experiment [1], over 10000 nM in the experiment with T. gondii tachyzoites and over 1000 nM in experiment [2].

For the compound `CCCCCCCC(F)(P(=O)(O)O)P(=O)(O)O` [Compound 42, 1-(Fluoro-n-octylidene)-1,1-bisphosphonic acid], the IC50 in experiment [1] was 616 ± 259 nM; in the experiment on T. gondii tachyzoites, over 10000 nM; in experiment [2], over 1000 nM.

`CCCC(F)(P(=O)(O)O)P(=O)(O)O` [Compound 38, 1-(Fluoro-n-butylidene)-1,1-bisphosphonic acid]: the IC50 in experiment [1] was over 10000 nM; in the experiment on T. gondii tachyzoites, over 10000 nM; in experiment [2] it was over 1000 nM.

In the case of `O=P(O)(O)C(F)P(=O)(O)O` [Compound 35, 1-(Fluoromethylene)-1,1-bisphosphonic acid], the half-maximal inhibitory concentration (IC50) in experiment [1] is over 10000 nM; in the experiment with T. gondii tachyzoites, over 10000 nM; in experiment [2], over 1000 nM.

`O=C(Cn1ccnc1[N+](=O)[O-])NCc1ccccc1` [benznidazole, reference compound]: in the experiment with T. cruzi amastigotes (Trypanosoma cruzi, Vero, 72 h, read-out: IC50 T. cruzi amastigotes), the IC50 is 2770 ± 488 nM.

For `CCCCCCCCC(F)(P(=O)(O)O)P(=O)(O)O` [Compound 43, 1-(Fluoro-n-nonylidene)-1,1-bisphosphonic acid], the 50% inhibitory concentration (IC50) in experiment [1] is 35 ± 19 nM; with T. gondii tachyzoites it was 2670 nM; in experiment [2], over 1000 nM. The “growth inhibition of T. cruzi intracellular amastigotes” value in the experiment on T. cruzi amastigotes (at 10 μM) came out at 13% at 10 μM.

Consider `O=P(O)(O)C(O)(Cc1cccnc1)P(=O)(O)O` [Risedronate, risedronate], for which the “survival of T. cruzi-infected mice” value in the experiment with T. cruzi was “significantly increase survival”.

For the compound `CCC(F)(P(=O)(O)O)P(=O)(O)O` [Compound 37, 1-(Fluoro-n-propylidene)-1,1-bisphosphophonic acid], the IC50 in experiment [1] was over 10000 nM; in the experiment on T. gondii tachyzoites it was over 10000 nM; in experiment [2], over 1000 nM.
